Consider four compounds from ChEMBL document CHEMBL1154934, “Identification of piperazine-bisamide GHSR antagonists for the treatment of obesity” (Bioorg Med Chem Lett, 2010).

Data set [1] in a line: Metabolic stability in rat liver microsomes assessed as compound remaining at 1 uM after 30 mins. In kind it is ADME, Microsome. Particulars: read-out: Stability. The procedure, abridged: (§1)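 Compound incubated at 1.0 µM initial concentration with rat or human liver microsomes for 30 min. Percentage of compound remaining determined.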
For orientation: Microsomes from liver hold many membrane-bound enzymes, among them those of drug oxidation.

The nature of data set [2]: Clearance in mouse at 0.5 mg/kg, iv. The note with it: in vivo. Details: dose 0.5 mg/kg, route intravenous. In kind it is ADME, organism-based. The procedure, abridged:
(§2)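 Mice dosed intravenously at 0.5 mg/kg. Clearance, MRT and Vdss derived from plasma pharmacokinetics.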

Data set [3] is described as follows: Mean residence time in mouse at 0.5 mg/kg, iv. Particulars: in vivo. In kind it is ADME, organism-based. Further details: dose 0.5 mg/kg, route intravenous. A digest of the protocol:
as §2

Data set [4] in a line: Metabolic stability in human liver microsomes assessed as compound remaining at 1 uM after 30 mins. The format is ADME, Microsome. The note with it: read-out: Stability. The procedure, abridged:
as §1

Data set [5] in a line: Volume of distribution at steady state in mouse at 0.5 mg/kg, iv. The format is ADME, organism-based. Further details: dose 0.5 mg/kg, route intravenous. The note with it: in vivo, read-out: Vdss. A digest of the protocol:
as §2

Data set [6] relates to MDCK. Kind of data set: Ratio of apparent permeability from basolateral to apical over apical to basolateral side of MDCK cells expressing human MDR1. Particulars: dog.
Data set [7] in a line: Inhibition of rat ghrelin-stimulated growth hormone release from Sprague-Dawley rat pituitary cells pretreated for 10 mins before rat ghrelin challenge measured after 20 mins by RIA assay. The note with it: Pituitary gland cell. In kind it is functional, cell-based. The procedure, abridged: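 Primary pituitary cells from 6–8-week-old male SD rats cultured 3 days at 37 °C, then washed in DMEM/20 mM Hepes/0.3% BSA buffer. Compound pretreatment for 10 min, then co-incubation with rat ghrelin (0.2 µM) plus compound for another 20 min. GH release measured and IC50 derived. Means of three determinations.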

Data set [8] has as its target Growth hormone secretagogue receptor type 1 (Rattus norvegicus) (UniProt O08725). Kind of data set: Agonist activity at rat GHSR expressed in CHO cells assessed as increase in ghrelin-induced [3H]IP accumulation at 10 uM after 1 hr by scintillation counting relative to ghrelin. The format is functional, cell-based. The procedure, abridged:
(§3)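 CHO cells stably expressing human or rat GHSR labelled 12 h with 3H-inositol (1 µCi/mL in DMEM), then exposed to ghrelin or compound at 37 °C for 1.0 h. Lysis with 20 mM formic acid, 4 °C, 4 h. Extract taken onto SPA beads, 12 h in the dark, then radioactivity counted. IP accumulation expressed as % of maximal ghrelin response at 10, 1.0 and 0.1 µM.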

Data set [9] concerns the target T1, Growth hormone secretagogue receptor type 1 (Homo sapiens, UniProt Q92847). Kind of data set: Antagonist activity at human GHSR expressed in CHOK1 cells assessed as inhibition of ghrelin-induced intracellular calcium flux by aequorin flash luminescence assay. The format is functional, cell-based, CHO-K1. The procedure, abridged: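 Aequorin flash luminescence in CHO-K1 cells stably co-expressing human ghrelin receptor and aequorin. […] IC50 values are means of three determinations.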
For orientation: Calcium assays in cells follow changes in intracellular calcium, usually with a dye or a luminescent sensor.

Data set [10] is described as follows: Fraction unbound in mouse plasma. In kind it is ADME, cell-free.
The target in data set [11] is Growth hormone secretagogue receptor type 1 (Rattus norvegicus) (UniProt O08725). In words: Inhibition of rat GHSR expressed in CHOK1 cells assessed as inhibition of ghrelin-induced intracellular calcium flux by aequorin flash luminescence assay. In kind it is functional, cell-based. The note with it: CHO-K1.
Growth hormone secretagogue receptor type 1 (Rattus norvegicus), sequence (O08725 whole entry): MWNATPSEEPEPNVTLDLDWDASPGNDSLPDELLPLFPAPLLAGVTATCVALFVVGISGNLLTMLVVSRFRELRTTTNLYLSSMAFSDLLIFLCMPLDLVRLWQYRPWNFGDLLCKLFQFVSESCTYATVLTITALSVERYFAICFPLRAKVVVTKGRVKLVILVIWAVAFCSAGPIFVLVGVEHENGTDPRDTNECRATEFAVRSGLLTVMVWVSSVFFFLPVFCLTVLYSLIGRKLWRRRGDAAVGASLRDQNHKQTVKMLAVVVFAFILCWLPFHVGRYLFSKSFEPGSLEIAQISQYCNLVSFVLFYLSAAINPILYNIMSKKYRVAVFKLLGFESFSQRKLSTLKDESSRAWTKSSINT
Data set [12] can be described thus: Ratio of brain AUC to plasma AUC in mdr1a knockout mouse. The format is ADME, cell-free. Particulars: brain and plasma.
A short description of data set [13]: Fraction unbound in rat plasma. The format is ADME, cell-free.
A short description of data set [14]: Ratio of brain AUC to plasma AUC in FVB mouse. Particulars: brain and plasma. In kind it is ADME, cell-free.
Data set [15] concerns the target T1, Growth hormone secretagogue receptor type 1. In words: Agonist activity at human GHSR expressed in CHO cells assessed as increase in ghrelin-induced [3H]IP accumulation at 10 uM after 1 hr by scintillation counting relative to ghrelin. In kind it is functional, cell-based. A digest of the protocol:
as §3

The target in data set [16] is Sodium-dependent noradrenaline transporter (Homo sapiens, UniProt P23975). In words: Inhibition of NET.
Data set [17] addresses D(2) dopamine receptor (Homo sapiens, UniProt P14416). Kind of data set: Inhibition of dopamine D2 receptor.
The target in data set [18] is Sodium-dependent dopamine transporter (Homo sapiens, UniProt Q01959). Kind of data set: Inhibition of DAT.
Sodium-dependent dopamine transporter, sequence (Q01959 whole entry): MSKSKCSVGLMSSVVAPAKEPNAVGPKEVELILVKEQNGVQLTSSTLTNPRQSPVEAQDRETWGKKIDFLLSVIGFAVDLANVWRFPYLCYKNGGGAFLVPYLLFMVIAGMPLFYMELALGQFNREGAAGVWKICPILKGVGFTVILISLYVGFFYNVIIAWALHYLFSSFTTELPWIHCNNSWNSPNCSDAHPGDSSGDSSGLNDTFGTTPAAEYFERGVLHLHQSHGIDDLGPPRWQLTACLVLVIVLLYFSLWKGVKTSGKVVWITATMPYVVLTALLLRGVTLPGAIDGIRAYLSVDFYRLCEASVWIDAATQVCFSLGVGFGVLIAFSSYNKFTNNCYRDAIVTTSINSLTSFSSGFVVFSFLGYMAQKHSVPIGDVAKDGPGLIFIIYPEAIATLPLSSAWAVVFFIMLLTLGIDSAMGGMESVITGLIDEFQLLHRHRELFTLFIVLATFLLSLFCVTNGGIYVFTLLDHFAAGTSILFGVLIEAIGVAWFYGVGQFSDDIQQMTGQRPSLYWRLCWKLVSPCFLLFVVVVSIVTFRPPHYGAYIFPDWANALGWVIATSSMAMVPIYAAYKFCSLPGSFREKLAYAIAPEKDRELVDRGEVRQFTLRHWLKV
The target in data set [19] is Sodium-dependent serotonin transporter (Homo sapiens, UniProt P31645). Kind of data set: Inhibition of SERT.
Data set [20] concerns the target T2, Alpha-2A adrenergic receptor (Homo sapiens, UniProt P08913).
T2 sequence (P08913 whole entry): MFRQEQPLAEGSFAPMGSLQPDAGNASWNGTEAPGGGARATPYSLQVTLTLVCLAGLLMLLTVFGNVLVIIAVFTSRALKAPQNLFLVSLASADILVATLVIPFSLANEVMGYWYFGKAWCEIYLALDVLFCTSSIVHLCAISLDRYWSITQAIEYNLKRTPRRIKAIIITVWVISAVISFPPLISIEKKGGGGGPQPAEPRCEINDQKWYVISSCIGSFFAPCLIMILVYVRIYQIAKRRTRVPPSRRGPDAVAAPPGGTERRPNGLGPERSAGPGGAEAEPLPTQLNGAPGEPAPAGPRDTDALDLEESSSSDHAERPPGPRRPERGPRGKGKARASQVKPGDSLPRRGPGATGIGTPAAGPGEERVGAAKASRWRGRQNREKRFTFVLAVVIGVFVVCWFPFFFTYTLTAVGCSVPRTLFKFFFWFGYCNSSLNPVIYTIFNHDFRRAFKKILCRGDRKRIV
Kind of data set: Inhibition of alpha2A adrenergic receptor.

Data set [21] deals with Histamine H2 receptor (Homo sapiens, UniProt P25021). In words: Inhibition of histamine H2 receptor.
Histamine H2 receptor, sequence (P25021 whole entry): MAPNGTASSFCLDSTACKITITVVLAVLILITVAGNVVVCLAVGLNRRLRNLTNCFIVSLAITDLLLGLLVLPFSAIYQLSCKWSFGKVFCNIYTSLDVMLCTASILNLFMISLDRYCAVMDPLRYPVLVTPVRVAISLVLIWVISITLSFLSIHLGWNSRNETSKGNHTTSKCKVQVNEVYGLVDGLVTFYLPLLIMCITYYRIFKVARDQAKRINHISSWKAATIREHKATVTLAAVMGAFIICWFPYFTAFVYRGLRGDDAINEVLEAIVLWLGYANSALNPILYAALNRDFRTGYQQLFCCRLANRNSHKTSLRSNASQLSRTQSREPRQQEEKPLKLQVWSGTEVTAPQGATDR
For data set [22], the target named is Mu-type opioid receptor (Homo sapiens, UniProt P35372). Kind of data set: Inhibition of mu opioid receptor.
Mu-type opioid receptor, sequence (P35372 whole entry): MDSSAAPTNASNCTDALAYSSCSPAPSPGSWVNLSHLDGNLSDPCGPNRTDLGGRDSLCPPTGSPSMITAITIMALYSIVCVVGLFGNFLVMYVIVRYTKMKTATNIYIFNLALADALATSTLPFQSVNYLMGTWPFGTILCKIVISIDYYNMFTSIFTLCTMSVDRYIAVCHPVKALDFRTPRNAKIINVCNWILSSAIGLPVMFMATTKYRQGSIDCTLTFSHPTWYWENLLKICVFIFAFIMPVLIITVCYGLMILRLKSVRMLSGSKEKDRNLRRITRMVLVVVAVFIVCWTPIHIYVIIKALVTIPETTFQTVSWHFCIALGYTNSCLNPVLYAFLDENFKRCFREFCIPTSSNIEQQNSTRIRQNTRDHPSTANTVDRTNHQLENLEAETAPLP
Data set [23] concerns the target Kappa-type opioid receptor (Homo sapiens, UniProt P41145). In words: Inhibition of kappa opioid receptor.
The target in data set [24] is T3, 5-hydroxytryptamine receptor 2C (Homo sapiens, UniProt P28335).
T3 sequence (P28335 whole entry): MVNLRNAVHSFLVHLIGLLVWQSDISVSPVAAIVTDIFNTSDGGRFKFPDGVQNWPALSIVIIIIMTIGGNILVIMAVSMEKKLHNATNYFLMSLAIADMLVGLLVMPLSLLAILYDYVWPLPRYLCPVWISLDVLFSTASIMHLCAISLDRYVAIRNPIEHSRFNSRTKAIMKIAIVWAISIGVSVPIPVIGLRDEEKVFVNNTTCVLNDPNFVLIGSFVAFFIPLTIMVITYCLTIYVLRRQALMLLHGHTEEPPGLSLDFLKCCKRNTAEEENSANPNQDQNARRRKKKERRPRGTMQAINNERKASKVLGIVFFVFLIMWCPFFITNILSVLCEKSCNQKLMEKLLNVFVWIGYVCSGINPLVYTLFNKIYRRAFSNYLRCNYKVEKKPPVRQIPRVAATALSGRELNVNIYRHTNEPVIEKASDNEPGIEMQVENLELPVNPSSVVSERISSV
Kind of data set: Inhibition of 5HT2C (receptor).

Data set [25] is described as follows: Induction of growth hormone release from Sprague-Dawley rat pituitary cells at 1 uM after 20 mins by RIA assay relative to ghrelin. The format is functional, Pituitary gland cell. The procedure, abridged:
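Pituitary cells from 6–8-week-old male SD rats plated on poly-D-lysine and cultured 3 days at 37 °C. Washed with DMEM assay buffer (20 mM Hepes, 0.3% BSA) and held 5 min at 37 °C. Treated with rat ghrelin or compound for 20 min, then GH release measured as % of maximal ghrelin response. Means of three determinations.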

Data set [26] concerns the target Muscarinic acetylcholine receptor M3 (Homo sapiens, UniProt P20309). Kind of data set: Inhibition of muscarinic M3 receptor.
Data set [27] deals with 5-hydroxytryptamine receptor 2A (Homo sapiens, UniProt P28223). In words: Inhibition of 5HT2A (receptor).
5-hydroxytryptamine receptor 2A, sequence (P28223 whole entry): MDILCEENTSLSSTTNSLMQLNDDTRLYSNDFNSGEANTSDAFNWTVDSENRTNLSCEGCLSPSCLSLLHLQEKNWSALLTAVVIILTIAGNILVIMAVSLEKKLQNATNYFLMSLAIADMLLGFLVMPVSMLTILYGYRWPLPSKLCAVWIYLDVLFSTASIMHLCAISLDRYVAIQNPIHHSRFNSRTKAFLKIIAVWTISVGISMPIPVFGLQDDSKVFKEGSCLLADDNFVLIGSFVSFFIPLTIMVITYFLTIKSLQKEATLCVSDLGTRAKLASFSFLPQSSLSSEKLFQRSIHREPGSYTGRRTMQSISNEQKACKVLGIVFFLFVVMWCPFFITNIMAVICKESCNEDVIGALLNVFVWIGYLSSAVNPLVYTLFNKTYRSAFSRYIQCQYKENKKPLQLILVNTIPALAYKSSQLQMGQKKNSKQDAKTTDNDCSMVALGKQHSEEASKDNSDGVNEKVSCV
For data set [28], the target named is D(3) dopamine receptor (Homo sapiens, UniProt P35462). In words: Inhibition of dopamine D3 receptor.
D(3) dopamine receptor, sequence (P35462 whole entry): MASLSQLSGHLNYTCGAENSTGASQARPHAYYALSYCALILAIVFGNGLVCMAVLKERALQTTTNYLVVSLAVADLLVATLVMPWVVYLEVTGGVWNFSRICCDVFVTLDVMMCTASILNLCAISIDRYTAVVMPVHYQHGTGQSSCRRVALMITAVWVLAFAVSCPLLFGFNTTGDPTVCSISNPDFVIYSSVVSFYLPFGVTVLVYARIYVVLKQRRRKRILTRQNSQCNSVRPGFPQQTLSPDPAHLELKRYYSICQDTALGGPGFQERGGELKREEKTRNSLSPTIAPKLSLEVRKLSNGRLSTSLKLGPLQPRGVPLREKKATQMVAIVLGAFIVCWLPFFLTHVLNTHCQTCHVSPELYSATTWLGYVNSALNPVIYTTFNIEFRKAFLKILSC

T1 sequence (Q92847 whole entry): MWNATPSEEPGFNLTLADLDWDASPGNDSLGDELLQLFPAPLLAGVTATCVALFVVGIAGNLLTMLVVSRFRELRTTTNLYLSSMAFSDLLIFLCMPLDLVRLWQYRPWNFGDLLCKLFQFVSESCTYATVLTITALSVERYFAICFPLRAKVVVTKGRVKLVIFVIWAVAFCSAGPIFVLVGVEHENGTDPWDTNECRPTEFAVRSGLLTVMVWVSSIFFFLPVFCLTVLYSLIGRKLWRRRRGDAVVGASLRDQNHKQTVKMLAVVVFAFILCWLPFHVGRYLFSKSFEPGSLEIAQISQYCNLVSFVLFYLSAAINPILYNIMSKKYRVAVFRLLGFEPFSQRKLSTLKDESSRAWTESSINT
Kappa-type opioid receptor, sequence (P41145 whole entry): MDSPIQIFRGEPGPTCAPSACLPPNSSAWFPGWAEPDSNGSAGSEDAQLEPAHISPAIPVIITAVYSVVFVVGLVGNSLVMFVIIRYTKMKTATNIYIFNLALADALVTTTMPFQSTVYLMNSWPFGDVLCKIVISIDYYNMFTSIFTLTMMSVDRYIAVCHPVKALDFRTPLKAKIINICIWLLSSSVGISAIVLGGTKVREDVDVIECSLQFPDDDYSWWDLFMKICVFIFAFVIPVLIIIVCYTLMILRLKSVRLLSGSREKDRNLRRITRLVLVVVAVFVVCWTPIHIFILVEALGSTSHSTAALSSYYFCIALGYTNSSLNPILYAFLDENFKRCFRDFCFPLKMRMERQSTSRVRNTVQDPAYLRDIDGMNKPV
D(2) dopamine receptor, sequence (P14416 whole entry): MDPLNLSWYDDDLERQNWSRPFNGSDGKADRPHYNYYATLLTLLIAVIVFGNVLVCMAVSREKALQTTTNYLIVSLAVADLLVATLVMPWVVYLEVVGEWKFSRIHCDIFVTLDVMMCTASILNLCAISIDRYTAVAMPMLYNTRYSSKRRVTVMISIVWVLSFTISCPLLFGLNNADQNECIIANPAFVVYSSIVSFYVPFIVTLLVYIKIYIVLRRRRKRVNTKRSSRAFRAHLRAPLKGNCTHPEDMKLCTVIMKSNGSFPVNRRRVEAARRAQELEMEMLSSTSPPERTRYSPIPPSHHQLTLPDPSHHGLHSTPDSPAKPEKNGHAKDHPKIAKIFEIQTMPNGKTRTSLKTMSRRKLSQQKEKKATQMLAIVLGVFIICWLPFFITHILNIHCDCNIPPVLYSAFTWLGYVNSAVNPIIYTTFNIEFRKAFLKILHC
Muscarinic acetylcholine receptor M3, sequence (P20309 whole entry): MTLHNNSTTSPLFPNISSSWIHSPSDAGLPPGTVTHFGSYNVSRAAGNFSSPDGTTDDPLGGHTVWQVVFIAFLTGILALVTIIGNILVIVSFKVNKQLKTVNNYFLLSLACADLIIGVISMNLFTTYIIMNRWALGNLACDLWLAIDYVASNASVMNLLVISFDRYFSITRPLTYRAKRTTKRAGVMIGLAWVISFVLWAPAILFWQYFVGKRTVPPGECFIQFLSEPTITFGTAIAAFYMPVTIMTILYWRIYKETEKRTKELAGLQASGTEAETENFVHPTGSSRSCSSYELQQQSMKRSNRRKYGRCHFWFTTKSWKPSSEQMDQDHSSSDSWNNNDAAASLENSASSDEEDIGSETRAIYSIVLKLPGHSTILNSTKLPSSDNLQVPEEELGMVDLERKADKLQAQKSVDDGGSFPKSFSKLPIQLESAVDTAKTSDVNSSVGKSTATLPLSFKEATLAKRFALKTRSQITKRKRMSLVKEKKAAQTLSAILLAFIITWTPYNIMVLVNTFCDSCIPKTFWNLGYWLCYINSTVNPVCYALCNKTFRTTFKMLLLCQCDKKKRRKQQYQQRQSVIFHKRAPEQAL

Take `C[C@H]1CN(C(=O)c2ccc(-c3ccncc3)c(F)c2)CCN1C(=O)c1ccc2cc[nH]c2c1`: the remaining at 0.5 h, 1 µM was found to be 78% in data set [1] and 87% in [4]. The same compound showed a clearance in data set [2] of 32.7 mL/min/kg. Further, in data set [3], the MRT turned out to be 42 min. In [5], the Vd was found to be 1.4 L/kg. In addition, the Ratio in [6] is 1.7. For the same compound, the IC50 came to 93 nM in data set [7], 12.2 nM in data set [9] and 10.3 nM in [11]. For the same compound, in data set [8], the Activity was -16%. Besides, the unbound share (fraction unbound) in [10] and in data set [13] was 0.04 throughout. In addition, the results for the Kp in [12] and in data set [14] were 2.3 and 0.16, respectively.
With `C[C@H]1CN(C(=O)c2ccc(-c3ccncc3F)c(F)c2)CCN1C(=O)c1ccc2cc[nH]c2c1`, the Activity in data set [8] is -1%. Moreover, the IC50 in data set [9] stood at 42 nM; in [11], 45 nM.
As for `Cc1ccccc1-c1ccc(C(=O)N2CCN(C(=O)c3ccc4cc[nH]c4c3)[C@@H](C)C2)cc1`, the Activity is 32% in data set [15], 31% in data set [8] and 18% in data set [25]. In addition, the inhibitory constant (Ki) in data set [16], in data set [17], in [18], in data set [19], in data set [20] and in data set [21] was greater than 10000 nM throughout. In addition, the Ki in [22], in [23], in data set [24], in [26], in [27] and in data set [28] was greater than 10000 nM in each case. Besides, the IC50 in [9] amounted to 2.9 nM.
As to `C[C@H]1CN(C(=O)c2ccc(-c3ccncc3F)cc2)CCN1C(=O)c1ccc2cc[nH]c2c1`, the Activity in [8] was -2%. In addition, the values for the IC50 in data set [9] and in data set [11] were 31 nM and 49 nM, respectively.

In general, clearance refers to the rate of elimination divided by the concentration. High values mean efficient removal, low ones inefficient removal. In general, MRT refers to a mean duration of stay, worked out from the concentration-time curve. What is called IC50 is the concentration that inhibits the measured activity by half. For orientation: fraction unbound means free concentration divided by total concentration. The low end stands for little free substance, the high end for much free substance. By Kp is commonly meant tissue or fluid exposure divided by exposure in the circulation. Broadly, the Ki is a dissociation constant, usually derived from enzyme kinetics or from competition with a known ligand.
